Structures can show the parent of a compound that is named as a salt.
How the values were obtained:
Visceral leishmaniasis = settings: cited from earlier work
Caco-2 cell monolayers = assay: Caco-2 bidirectional permeability assay; format: in vitro ADME; settings: A-to-B and B-to-A
[1] = In vivo pharmacokinetics in male BALB/c mice
[2] = Metabolic stability in pooled mouse liver microsomes; format: in vitro ADME
Method in brief: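 Microsomes pooled from ~100 B6C3F1 mice (9–10 weeks old). Triplicate incubations: 25 μM test compound with 0.25 mg/mL protein in 50 mM phosphate (pH 7.4), 0.1% DMSO, preincubated 5 min at 37°C, then started with 1 mM NADPH. Samples taken at 0–60 min and quenched in ice-cold 10% perchloric acid with internal standard. LC-MS/MS peak-area ratios used; t½ from substrate disappearance. No-NADPH and heat-inactivated controls included.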

SMILES: NC[C@@H]1O[C@H](O[C@H]2[C@@H](O)[C@H](O[C@@H]3[C@@H](O)[C@H](N)C[C@H](N)[C@H]3O[C@H]3O[C@H](CO)[C@@H](O)[C@H](O)[C@H]3N)O[C@@H]2CO)[C@H](N)[C@@H](O)[C@@H]1O [paromomycin, Paromomycin sulfate]
- Cure rate (Visceral leishmaniasis; after 6 months, treatment with paromomycin i.m.): About 95%
- Toxicity (in words) (Visceral leishmaniasis; i.m. route): no nephrotoxicity and reversible ototoxicity
- Caco-2 permeability (in words) (Caco-2 cell monolayers): negligible permeability
- Caco-2 permeability (in words) (Caco-2 cell monolayers; listed as Paromomycin): low permeability
- Plasma clearance as % of hepatic (liver) blood flow ([1]; IV, mice): < 10%
- clearance ([1]; male, BALB/c, mouse, plasma, iv, 15 mg/kg, CL, normal saline): 8 mL/min/kg
- Stability in mouse liver microsomes (in words) [2]: unstable
